From ChEMBL document CHEMBL1125212, “Dual-action cephalosporins: cephalosporin 3'-quinolone carbamates” (J Med Chem, 1991)
Values after ≈ are worked out from the molar mass of the structure shown.

How the values were obtained:
[1] = test system: Enterococcus faecalis; assay: The compound was tested in vitro for minimum inhibitory concentration against Enterococcus faecalis ATCC 29212; format: functional
Procedure, shortened: (§1)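 Agar dilution on Mueller-Hinton agar using 2-fold serial dilutions, giving final 128 to 0.0156 μg/mL (extended to 0.000977 μg/mL where needed). Inoculum was overnight broth culture diluted 100-fold, about 3×10^4 CFU/spot, applied by replicator. MIC read after overnight incubation at 36 °C.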

[2] = test system: Escherichia coli; assay: The compound was evaluated for the inhibition of [14C]- Pen G binding to Escherichia coli UB1005 penicillin-binding protein 1b 90 kDa.
Procedure, shortened: (§2)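 Membranes from sonicated E. coli UB1005 were solubilized. Binding to penicillin-binding proteins was measured as inhibition of [14C]penicillin G binding.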

[3] = test system: Escherichia coli; assay: The compound was tested in vitro for minimum inhibitory concentration against Escherichia coli 257; format: functional; procedure, shortened: as §1
[4] = test system: Escherichia coli; assay: The compound was evaluated for the inhibition of [14C]- Pen G binding to Escherichia coli UB1005 penicillin-binding protein 2 66 kDa.; procedure, shortened: as §2
[5] = species: Mus musculus; assay: Effective dose against mouse infected with Staphylococcus aureus 753 (MR) (LDs-6); format: functional
Procedure, shortened: (§3)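 Mouse protection test in CD1 Swiss albino mice (18-20 g) given an intraperitoneal challenge (0.5 mL of diluted culture), expressed as a multiple of LD50. A single subcutaneous dose of 1.0 mL test solution was given at the dorsal neck base within 5 min of infection. Dose range 250 to 0.05 mg/kg. Six mice per group. ED50 (protective dose) by Reed-Muench.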

[6] = species: Mus musculus; assay: (§4) Effective dose against mouse infected with Streptococcus pneumoniae 6301(LDs-5623); format: functional; procedure, shortened: as §3
[7] = test system: Micrococcus luteus; assay: The compound was tested in vitro for minimum inhibitory concentration against Micrococcus luteus ATCC 9341; format: functional; procedure, shortened: as §1
[8] = test system: Pseudomonas aeruginosa; assay: The compound was tested in vitro for minimum inhibitory concentration against Pseudomonas aeruginosa 18S/H; format: functional; procedure, shortened: as §1
[9] = test system: Proteus mirabilis; assay: The compound was tested in vitro for minimum inhibitory concentration against Proteus mirabilis 90; format: functional
Procedure, shortened: (§5)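 Proteus MICs by agar dilution on Mueller-Hinton medium containing 3% agar. Serial 2-fold dilutions gave final 128 to 0.0156 μg/mL (further to 0.000977 μg/mL). Inoculum was overnight broth diluted 100-fold, about 3×10^4 CFU/spot. Plates read after overnight incubation at 36 °C.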

[10] = test system: Streptococcus pyogenes; assay: The compound was tested in vitro for minimum inhibitory concentration against Streptococcus pyogenes; format: functional
Procedure, shortened: (§6)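 Streptococci tested by agar dilution on brain heart infusion agar with 20 units/mL bovine liver catalase. Final drug range 128 to 0.0156 μg/mL by 2-fold steps, extended to 0.000977 μg/mL when required. Inoculum about 3×10^4 CFU/spot from overnight broth diluted 100-fold. MIC after overnight incubation at 36 °C.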

[11] = test system: Escherichia coli; assay: Minimum inhibitory concentration for inhibition of [14C]- Pen G binding to Escherichia coli UB1005; format: functional; procedure, shortened: as §2
[12] = test system: Klebsiella pneumoniae; assay: The compound was tested in vitro for minimum inhibitory concentration against Klebsiella pneumoniae A; format: functional; procedure, shortened: as §1
[13] = test system: Proteus vulgaris; assay: The compound was tested in vitro for minimum inhibitory concentration against Proteus vulgaris 1028 BC; format: functional; procedure, shortened: as §5
[14] = test system: Escherichia coli; assay: The compound was evaluated for the inhibition of [14C]- Pen G binding to Escherichia coli UB1005 penicillin-binding protein 1a 90 kDa.; procedure, shortened: as §2
[15] = test system: Escherichia coli; assay: Minimum inhibitory concentration required to inhibit the activity of Escherichia coli UB1005; format: functional; procedure, shortened: as §1
[16] = test system: Staphylococcus aureus; assay: The compound was tested in vitro for minimum inhibitory concentration against Staphylococcus aureus smith; format: functional; procedure, shortened: as §1
[17] = test system: Escherichia coli; assay: Minimum inhibitory concentration required to inhibit the activity of Escherichia coli ATCC 25922; format: functional; procedure, shortened: as §1
[18] = test system: Escherichia coli; assay: The compound was tested in vitro for minimum inhibitory concentration against Escherichia coli ATCC 25922; format: functional; procedure, shortened: as §1
[19] = test system: Escherichia coli; assay: The compound was evaluated for the inhibition of [14C]- Pen G binding to Escherichia coli UB1005 penicillin-binding protein 3 60 kDa.; procedure, shortened: as §2
[20] = test system: Staphylococcus aureus; assay: The compound was tested in vitro for minimum inhibitory concentration against Staphylococcus aureus 67-0; format: functional; procedure, shortened: as §1
[21] = test system: Streptococcus pneumoniae; assay: The compound was tested in vitro for minimum inhibitory concentration against Streptococcus pneumoniae 6301; format: functional; procedure, shortened: as §6
[22] = species: Mus musculus; assay: (§7) Effective dose against mouse infected with Pseudomonas aeruginosa 8780 (LDs-240); format: functional
Procedure, shortened: (§8)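 CD1 Swiss albino mice (18-20 g) infected intraperitoneally with 0.5 mL of diluted bacterial suspension. Challenge expressed as a multiple of LD50. Drug given subcutaneously at the dorsal neck base within 5 min of infection (1.0 mL), with a second treatment 3 h after infection. Dose range 250 to 0.05 mg/kg. Six mice per group. ED50 by the Reed-Muench method.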

[23] = test system: Pseudomonas aeruginosa; assay: The compound was tested in vitro for minimum inhibitory concentration against Pseudomonas aeruginosa 8780; format: functional; procedure, shortened: as §1
[24] = test system: Staphylococcus aureus; assay: (§9) The compound was tested in vitro for minimum inhibitory concentration against Staphylococcus aureus 753; format: functional; procedure, shortened: as §1
[25] = test system: Serratia marcescens; assay: The compound was tested in vitro for minimum inhibitory concentration against Serratia marcescens 1071; format: functional; procedure, shortened: as §1
[26] = test system: Escherichia coli; assay: The compound was tested in vitro for minimum inhibitory concentration against Escherichia coli TEM-1; format: functional; procedure, shortened: as §1
[27] = test system: Citrobacter freundii; assay: The compound was tested in vitro for minimum inhibitory concentration against Citrobacter Freundii BS-16; format: functional; procedure, shortened: as §1
[28] = test system: Enterobacter cloacae; assay: The compound was tested in vitro for minimum inhibitory concentration against Enterobacter cloacae P99; format: functional
[29] = test system: Escherichia coli; assay: Inhibitory activity on replicative DNA biosynthesis in Escherichia coli H560 (permeabilised cells); format: functional, organism-based
Procedure, shortened: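 E. coli H560 cells permeabilized with toluene. ATP-dependent incorporation of [3H]thymidine into trichloroacetic acid-insoluble material was measured. IC50 taken as the concentration giving 50% inhibition.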

[30] = test system: Staphylococcus aureus; assay: animal or person; conditions: in Mus musculus
[31] = test system: Streptococcus pneumoniae; assay: as §4; format: functional; procedure, shortened: as §3
[32] = test system: Staphylococcus aureus; assay: as §9; format: functional, staphylococcus aureus smith; procedure, shortened: as §1
[33] = test system: Pseudomonas aeruginosa; assay: as §7; format: functional; procedure, shortened: as §8

Structure (SMILES)	MIC [1]	MIC [7]	MIC [9]	MIC [10]	MIC [12]	MIC [13]	MIC [20]	MIC [21]	MIC [25]	MIC [27]	IC50 [29]	other results
CO/N=C(\C(=O)N[C@@H]1C(=O)N2C(C(=O)O)=C(COC(=O)N3CCN(c4cc5c(cc4F)c(=O)c(C(=O)O)cn5C4CC4)CC3)CS[C@H]12)c1csc(N)n1	0.25 µg/mL (≈ 0.324 µM)	0.031 µg/mL (≈ 0.0402 µM)	0.063 µg/mL (≈ 0.0817 µM)	< 0.016 µg/mL	0.125 µg/mL (≈ 0.162 µM)	0.063 µg/mL (≈ 0.0817 µM)	2 µg/mL (≈ 2.59 µM)	< 0.016 µg/mL	0.25 µg/mL (≈ 0.324 µM)	0.125 µg/mL (≈ 0.162 µM)	0.9 µg/mL (≈ 1.17 µM)	Inhibitory concentration [2]: 30 µg/mL; MIC [3]: 0.031 µg/mL (≈ 0.0402 µM); Inhibitory concentration [4]: > 100 µg/mL; ED50 [5]: 28 mg/kg; ED50 [6]: 10 mg/kg; MIC [8]: 1 µg/mL (≈ 1.3 µM); MIC [11]: 0.5 µg/mL (≈ 0.649 µM); Inhibitory concentration [14]: 100 µg/mL; MIC [15]: 0.5 µg/mL (≈ 0.649 µM); MIC [16]: 0.5 µg/mL (≈ 0.649 µM); MIC [17]: 0.03 µg/mL (≈ 0.0389 µM); MIC [18]: 0.031 µg/mL (≈ 0.0402 µM); Inhibitory concentration [19]: 0.5 µg/mL; ED50 [22]: 33 mg/kg; MIC [23]: 1 µg/mL (≈ 1.3 µM); MIC [24]: 2 µg/mL (≈ 2.59 µM); MIC [26]: 0.063 µg/mL (≈ 0.0817 µM); MIC [28]: < 0.016 µg/mL
O=C(O)c1cn(C2CC2)c2cc(N3CCNCC3)c(F)cc2c1=O [CIPROFLOXACIN]	1 µg/mL (≈ 3.02 µM)	2 µg/mL (≈ 6.04 µM)	0.063 µg/mL (≈ 0.19 µM)	0.5 µg/mL (≈ 1.51 µM)	0.25 µg/mL (≈ 0.754 µM)	0.016 µg/mL (≈ 0.0483 µM)	0.5 µg/mL (≈ 1.51 µM)	1 µg/mL (≈ 3.02 µM)	0.063 µg/mL (≈ 0.19 µM)	0.031 µg/mL (≈ 0.0936 µM)	0.3 µg/mL (≈ 0.905 µM)	ED50 [30]: 2 mg/kg; ED50 [31]: > 50 mg/kg; MIC [32]: 0.25 µg/mL (≈ 0.754 µM); ED50 [33]: 3 mg/kg
